Several values for one entry are separate records, joined by “and”; a condition that tells them apart may be missing. Equal values may be shown once.
Test system: U2OS
Assay: Multiplex assay against U2OS
Assay type: toxicity, cell-based
Conditions: human
Summary of the method: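 Compound was added to live cells that had been stained at seeding with Hoechst33342, BioTracker Green Microtubule Cytoskeleton Dye, MitoTracker Red and Annexin V Alexa Fluor 680, and imaging followed on a CQ1 microscope at 37°C and 5% CO2. CellPathfinder machine-learning gating divided cells into Hoechst high-intensity objects or normal cells, normal cells into healthy, pyknosed or fragmented nuclei, and pyknosed cells into mitotic or apoptotic. Tubulin, mitochondrial-mass and membrane-permeability phenotypes are per cents of healthy-nucleus cells.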

[1] = 12 h, 1 µM, compound concentration 1 uM
[2] = 12 h, 10 µM, compound concentration 10 uM
[3] = 24 h, 1 µM, compound concentration 1 uM
[4] = 24 h, 10 µM, compound concentration 10 uM
[5] = 48 h, 1 µM, compound concentration 1 uM
[6] = 48 h, 10 µM, compound concentration 10 uM

**Q.** What does the source list for `CCc1cc2cc(NS(=O)(=O)c3ccc(C#N)cc3)ccc2n(CC)c1=O`?
**A.** Population Apoptotic (%) [1]: 88% and 100%; Population Fragmented Nuclei (%) [1]: 30% and 26%; Population Healthy Nuclei (%) [1]: 60% and 70%; Population Hoechst High Intensity Objects (%) [1]: 3% and 1%; Population Membrane Permeable-Phenotype (%) [1]: 4% and 8%; Population Mitochondria Different-Phenotype (%) [1]: 2%; Population Mitotic Cells (%) [1]: 11% and 0%; Population Normal (%) [1]: 96% and 98%; Population Pyknosed Nuclei (%) [1]: 9% and 3%; Population Tubulin-Different-Phenotype (%) [1]: 2% and 7%; Total Cell Count [1]: 286 and 113; Population Apoptotic (%) [2]: 66% and 87%; Population Fragmented Nuclei (%) [2]: 28% and 13%; Population Healthy Nuclei (%) [2]: 64% and 80%; Population Hoechst High Intensity Objects (%) [2]: 2%; Population Membrane Permeable-Phenotype (%) [2]: 9% and 6%; Population Mitochondria Different-Phenotype (%) [2]: 3%; Population Mitotic Cells (%) [2]: 33% and 12%; Population Normal (%) [2]: 97%; Population Pyknosed Nuclei (%) [2]: 6% and 5%; Population Tubulin-Different-Phenotype (%) [2]: 4%; Total Cell Count [2]: 220 and 139; Population Apoptotic (%) [3]: 85% and 88%; Population Fragmented Nuclei (%) [3]: 29% and 16%; Population Healthy Nuclei (%) [3]: 61% and 75%; Population Hoechst High Intensity Objects (%) [3]: 2% and 1%; Population Membrane Permeable-Phenotype (%) [3]: 9% and 7%; Population Mitochondria Different-Phenotype (%) [3]: 2% and 7%; Population Mitotic Cells (%) [3]: 14% and 11%; Population Normal (%) [3]: 97% and 98%; Population Pyknosed Nuclei (%) [3]: 8% and 7%; Population Tubulin-Different-Phenotype (%) [3]: 6% and 3%; Total Cell Count [3]: 335 and 126; Population Apoptotic (%) [4]: 95% and 80%; Population Fragmented Nuclei (%) [4]: 23% and 14%; Population Healthy Nuclei (%) [4]: 67% and 79%; Population Hoechst High Intensity Objects (%) [4]: 3%; Population Membrane Permeable-Phenotype (%) [4]: 4% and 6%; Population Mitochondria Different-Phenotype (%) [4]: 2%; Population Normal (%) [4]: 96%; Population Pyknosed Nuclei (%) [4]: 9% and 6%; Population Tubulin-Different-Phenotype (%) [4]: 1% and 2%; Total Cell Count [4]: 263 and 159; Population Apoptotic (%) [5]: 89% and 84%; Population Fragmented Nuclei (%) [5]: 21% and 19%; Population Healthy Nuclei (%) [5]: 70% and 73%; Population Hoechst High Intensity Objects (%) [5]: 2% and 3%; Population Membrane Permeable-Phenotype (%) [5]: 6%; Population Mitochondria Different-Phenotype (%) [5]: 3% and 5%; Population Mitotic Cells (%) [5]: 10% and 15%; Population Normal (%) [5]: 97% and 96%; Population Pyknosed Nuclei (%) [5]: 8% and 6%; Population Tubulin-Different-Phenotype (%) [5]: 2% and 3%; Total Cell Count [5]: 450 and 192; Population Apoptotic (%) [6]: 88% and 96%; Population Fragmented Nuclei (%) [6]: 18% and 15%; Population Healthy Nuclei (%) [6]: 72% and 73%; Population Hoechst High Intensity Objects (%) [6]: 3% and 2%; Population Membrane Permeable-Phenotype (%) [6]: 6% and 8%; Population Mitochondria Different-Phenotype (%) [6]: 2% and 3%; Population Mitotic Cells (%) [6]: 11% and 3%; Population Normal (%) [6]: 96% and 97%; Population Pyknosed Nuclei (%) [6]: 9% and 11%; Population Tubulin-Different-Phenotype (%) [6]: 3% and 7%; Total Cell Count [6]: 387 and 248

**Q.** With `Cc1ccccc1C(=O)Nc1ccc(C(=O)N2CCCC(N(C)C)c3ccccc32)cc1.Cl` (stereo not given) as the compound, how does the “Population Apoptotic (%)” value [1] read?
**A.** 91% and 77%

**Q.** What about the “Population Fragmented Nuclei (%)” value [1] of the same compound?
**A.** 20% and 14%

**Q.** What about the “Population Healthy Nuclei (%)” value [1] of the same compound?
**A.** 70% and 79%

**Q.** And the “Population Hoechst High Intensity Objects (%)” value [1]?
**A.** 1%

**Q.** And the “Population Membrane Permeable-Phenotype (%)” value [1]?
**A.** 5% and 4%

**Q.** What about the “Population Mitochondria Different-Phenotype (%)” value [1] of the same compound?
**A.** 3% and 5%

**Q.** What about the “Population Mitotic Cells (%)” value [1] of the same compound?
**A.** 8% and 22%

**Q.** What about the “Population Normal (%)” value [1] of the same compound?
**A.** 98%

**Q.** What about the “Population Pyknosed Nuclei (%)” value [1] of the same compound?
**A.** 8% and 5%

**Q.** What about the “Population Tubulin-Different-Phenotype (%)” value [1] of the same compound?
**A.** 4% and 1%

**Q.** What about the “Total Cell Count” value [1] of the same compound?
**A.** 282 and 157

**Q.** What about the “Population Apoptotic (%)” value [2] of the same compound?
**A.** 59% and 56%

**Q.** What about the “Population Fragmented Nuclei (%)” value [2] of the same compound?
**A.** 18%

**Q.** And the “Population Healthy Nuclei (%)” value [2]?
**A.** 55% and 62%

**Q.** What about the “Population Hoechst High Intensity Objects (%)” value [2] of the same compound?
**A.** 4% and 1%

**Q.** What about the “Population Membrane Permeable-Phenotype (%)” value [2] of the same compound?
**A.** 14% and 15%

**Q.** And the “Population Mitochondria Different-Phenotype (%)” value [2]?
**A.** 11% and 25%

**Q.** What about the “Population Mitotic Cells (%)” value [2] of the same compound?
**A.** 40% and 43%

**Q.** And the “Population Normal (%)” value [2]?
**A.** 95% and 98%

**Q.** What about the “Population Pyknosed Nuclei (%)” value [2] of the same compound?
**A.** 25% and 19%

**Q.** And the “Population Tubulin-Different-Phenotype (%)” value [2]?
**A.** 8% and 15%

**Q.** What about the “Total Cell Count” value [2] of the same compound?
**A.** 213 and 83

**Q.** And the “Population Apoptotic (%)” value [3]?
**A.** 88% and 66%

**Q.** And the “Population Fragmented Nuclei (%)” value [3]?
**A.** 18% and 13%

**Q.** What about the “Population Healthy Nuclei (%)” value [3] of the same compound?
**A.** 70% and 77%

**Q.** And the “Population Hoechst High Intensity Objects (%)” value [3]?
**A.** 0% and 1%

**Q.** And the “Population Membrane Permeable-Phenotype (%)” value [3]?
**A.** 6% and 5%

**Q.** What about the “Population Mitochondria Different-Phenotype (%)” value [3] of the same compound?
**A.** 3% and 4%

**Q.** What about the “Population Mitotic Cells (%)” value [3] of the same compound?
**A.** 11% and 33%

**Q.** What about the “Population Normal (%)” value [3] of the same compound?
**A.** 99% and 98%

**Q.** What about the “Population Pyknosed Nuclei (%)” value [3] of the same compound?
**A.** 10% and 9%

**Q.** And the “Population Tubulin-Different-Phenotype (%)” value [3]?
**A.** 4% and 3%

**Q.** What about the “Total Cell Count” value [3] of the same compound?
**A.** 333 and 192

**Q.** And the “Population Apoptotic (%)” value [4]?
**A.** 71% and 46%

**Q.** What about the “Population Fragmented Nuclei (%)” value [4] of the same compound?
**A.** 16% and 27%

**Q.** And the “Population Healthy Nuclei (%)” value [4]?
**A.** 51% and 53%

**Q.** And the “Population Hoechst High Intensity Objects (%)” value [4]?
**A.** 4% and 5%

**Q.** What about the “Population Membrane Permeable-Phenotype (%)” value [4] of the same compound?
**A.** 16% and 18%

**Q.** And the “Population Mitochondria Different-Phenotype (%)” value [4]?
**A.** 14% and 18%

**Q.** What about the “Population Mitotic Cells (%)” value [4] of the same compound?
**A.** 28% and 53%

**Q.** What about the “Population Normal (%)” value [4] of the same compound?
**A.** 95% and 94%

**Q.** And the “Population Pyknosed Nuclei (%)” value [4]?
**A.** 31% and 18%

**Q.** And the “Population Tubulin-Different-Phenotype (%)” value [4]?
**A.** 6% and 18%

**Q.** What about the “Total Cell Count” value [4] of the same compound?
**A.** 211 and 73

**Q.** And the “Population Apoptotic (%)” value [5]?
**A.** 85% and 83%

**Q.** What about the “Population Fragmented Nuclei (%)” value [5] of the same compound?
**A.** 14% and 15%

**Q.** And the “Population Healthy Nuclei (%)” value [5]?
**A.** 71% and 72%

**Q.** What about the “Population Hoechst High Intensity Objects (%)” value [5] of the same compound?
**A.** 1%

**Q.** And the “Population Membrane Permeable-Phenotype (%)” value [5]?
**A.** 5% and 7%

**Q.** And the “Population Mitochondria Different-Phenotype (%)” value [5]?
**A.** 3% and 5%

**Q.** And the “Population Mitotic Cells (%)” value [5]?
**A.** 14% and 16%

**Q.** And the “Population Normal (%)” value [5]?
**A.** 98%

**Q.** And the “Population Pyknosed Nuclei (%)” value [5]?
**A.** 13% and 12%

**Q.** And the “Population Tubulin-Different-Phenotype (%)” value [5]?
**A.** 3% and 4%

**Q.** What about the “Total Cell Count” value [5] of the same compound?
**A.** 414 and 248

**Q.** And the “Population Apoptotic (%)” value [6]?
**A.** 71% and 84%

**Q.** And the “Population Fragmented Nuclei (%)” value [6]?
**A.** 28%

**Q.** And the “Population Healthy Nuclei (%)” value [6]?
**A.** 43% and 42%

**Q.** And the “Population Hoechst High Intensity Objects (%)” value [6]?
**A.** 8%

**Q.** What about the “Population Membrane Permeable-Phenotype (%)” value [6] of the same compound?
**A.** 17% and 11%

**Q.** What about the “Population Mitotic Cells (%)” value [6] of the same compound?
**A.** 28% and 16%

**Q.** And the “Population Normal (%)” value [6]?
**A.** 91%

**Q.** What about the “Population Pyknosed Nuclei (%)” value [6] of the same compound?
**A.** 28% and 29%

**Q.** What about the “Population Tubulin-Different-Phenotype (%)” value [6] of the same compound?
**A.** 7% and 13%

**Q.** And the “Total Cell Count” value [6]?
**A.** 206 and 93

Reference: ChEMBL document CHEMBL5724801, “EUbOPEN Chemogenomics Library - Multiplex” (2024)
